Laboratory results published in ChEMBL document CHEMBL3352032, “Antiplasmodial activity of new 4-aminoquinoline derivatives against chloroquine resistant strain” (Bioorg Med Chem, 2014).

How the values were obtained:
[1] = tested on: Plasmodium falciparum; test: Antiplasmodial activity against chloroquine-resistant Plasmodium falciparum K1 after 72 hrs by SYBR Green-1 staining-based fluorescence assay; format: functional, organism-based; conditions: K1, 72 h
Procedure, shortened: (§1)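 Compounds were dissolved in DMSO as 10 mM stocks and two-fold serially diluted. Dilutions were incubated with a 1.0% parasitized cell suspension at 0.8% parasitemia, using an asynchronous culture with more than 80% ring stages. Incubation was 72 h at 37 °C in 5% CO2/air. Lysis buffer with 2x SYBR Green-1 was then added for 1 h at 37 °C, and fluorescence (RFU) was read at 485±20 nm.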

[2] = Selectivity index, ratio of CC50 for African green monkey Vero cells to IC50 for Plasmodium falciparum; format: functional
Procedure, shortened: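 Vero cells exposed to compound dilutions for 72 h; cytotoxicity read by MTT, CC50 by nonlinear regression of dose-response curves. Antiplasmodial IC50 from P. falciparum asynchronous culture (>80% rings, 0.8% parasitemia, 1% hematocrit suspension), twofold serial dilutions, 72 h at 37 °C, 5% CO2, SYBR Green I fluorescence. SI = CC50/IC50.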

[3] = tested on: Plasmodium falciparum; test: Antiplasmodial activity against chloroquine-sensitive Plasmodium falciparum 3D7 after 72 hrs by SYBR Green-1 staining-based fluorescence assay; format: functional, organism-based; conditions: 3D7, 72 h; procedure, shortened: as §1
[4] = Inhibition of beta-hematin formation assessed as inhibition of hemozoin formation by UV spectrophotometry; format: physicochemical
Procedure, shortened: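 β-Hematin polymerization induced by 1-oleoyl-rac-glycerol, read at 405 nm by UV spectrophotometry. Triplicate values expressed as percent inhibition relative to drug-free hemozoin formation. IC50 in millimolar equivalents of compound relative to hemin, from sigmoidal dose-response non-linear regression. Means ± SD from at least three experiments in duplicate.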

[5] = Association constant, log K of the compound in aqueous DMSO at pH 7.5 assessed as complex formation by UV spectrophotometry; format: physicochemical; conditions: buffer
Procedure, shortened: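 Spectrophotometric titration of hematin with compound in 40% aqueous DMSO, 20 mM HEPES, pH 7.5, 25 °C; hematin monomeric under these conditions. Association constant fitted for 1:1 compound:hematin complex. Means ± SD from at least three experiments in duplicate.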

[6] = tested on: Plasmodium falciparum; test: Resistance index, ratio of IC50 for chloroquine-resistant Plasmodium falciparum K1 to IC50 for chloroquine-sensitive Plasmodium falciparum 3D7; format: functional
Procedure, shortened: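 The index is the IC50 against K1 divided by the IC50 against 3D7. Both IC50s come from the 72 h SYBR Green-1 fluorescence assay: two-fold serial dilutions from 10 mM DMSO stocks, 1.0% parasitized cells at 0.8% parasitemia (>80% rings), 37 °C, 5% CO2.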

Compound | IC50 [1] [nM] | Ratio CC50/IC50 [2] | IC50 [3] [nM] | IC50 [4] [mMequiv] | inhibition (INH) [4] | log K [5] | Ratio IC50 [6]
CC[C@H](C)[C@H](NC(=O)OC(C)(C)C)C(=O)C=[N+]=[N-] | 168 | – | – | – | – | – | –
C[C@H](Nc1ccnc2cc(Cl)ccc12)C(=O)NCCN1CCCCC1 | > 500 | 3025 | 64.1 | 0.2166 | Dose-dependent effect | 5.73 | >7.8
CCN(CC)CCCC(C)Nc1ccnc2cc(Cl)ccc12 (centres undefined) [CHLOROQUINE] | – | – | – | 0.17 | – | 5.52 | –
CN1CCN(C(=O)CCNc2ccnc3cc(Cl)ccc23)CC1 | 398 | 6472 | 35.9 | 0.3293 | Dose-dependent effect | 6.43 | 11.1
C[C@H](Nc1ccnc2cc(Cl)ccc12)C(=O)N1CCN(C)CC1 | 207 | 2900 | 73.8 | 0.1677 | Dose-dependent effect | 5.36 | 2.79
CCN(CC)CCCNC(=O)[C@H](C)Nc1ccnc2cc(Cl)ccc12 | > 500 | 2585 | 82.6 | 0.2145 | Dose-dependent effect | 5.27 | >6.05
CC(C)(C)OC(=O)N[C@@H](Cc1ccccc1)C(=O)C=[N+]=[N-] | 55.3 | – | – | – | – | – | –
CN1CCN(C(=O)CCCNc2ccnc3cc(Cl)ccc23)CC1 | 781 | 4432 | 65.1 | 0.2023 | Dose-dependent effect | 6.52 | 11.99
CN1CCN(C(=O)[C@H](Cc2c[nH]c3ccccc23)Nc2ccnc3cc(Cl)ccc23)CC1 | 262 | 392 | 223 | 0.3302 | Dose-dependent effect | 6.36 | 1.17
CN1CCN(C(=O)[C@H](CO)Nc2ccnc3cc(Cl)ccc23)CC1 | 925 | 1976 | 116 | 0.3604 | Dose-dependent effect | 5.68 | 7.96
CC(C)C[C@H](Nc1ccnc2cc(Cl)ccc12)C(=O)N1CCN(C)CC1 | 147 | 905 | 60.2 | 0.2283 | Dose-dependent effect | 5.38 | 2.44
C[C@H](O)[C@H](Nc1ccnc2cc(Cl)ccc12)C(=O)N1CCN(C)CC1 | > 1380 | 1934 | 142 | 0.3837 | Dose-dependent effect | 6.07 | >9.67
CSCC[C@H](Nc1ccnc2cc(Cl)ccc12)C(=O)N1CCN(C)CC1 | 129 | 3821 | 58.4 | 0.3595 | Dose-dependent effect | 5.04 | 2.2
CCN(CC)CCNC(=O)[C@H](C)Nc1ccnc2cc(Cl)ccc12 | > 500 | 5834 | 35.4 | 0.1531 | Dose-dependent effect | 6.03 | >14.13
CC[C@H](C)[C@@H](CC(=O)N1CCN(C)CC1)Nc1ccnc2cc(Cl)ccc12 | 168 | 7613 | 33 | 0.2197 | Dose-dependent effect | 6.26 | 5.08
CC(C)[C@H](Nc1ccnc2cc(Cl)ccc12)C(=O)N1CCN(C)CC1 | 599 | 1023 | 271 | 0.2349 | Dose-dependent effect | 6.39 | 2.21
CN1CCN(C(=O)CC[C@H](Cc2ccccc2)Nc2ccnc3cc(Cl)ccc23)CC1 | 71.2 | 11350 | 11.5 | 0.1961 | Dose-dependent effect | 5.32 | 6.18
C[C@H](Nc1ccnc2cc(Cl)ccc12)C(=O)NCCCN(C)C | > 500 | 2606 | 142 | 0.176 | Dose-dependent effect | 5.34 | >3.51
CN1CCN(C(=O)CNc2ccnc3cc(Cl)ccc23)CC1 | 177 | 1566 | 149 | 0.1915 | Dose-dependent effect | 7.34 | 1.18
CN1CCN(C(=O)[C@H](Cc2ccccc2)Nc2ccnc3cc(Cl)ccc23)CC1 | 116 | 429 | 109 | 0.6619 | Dose-dependent effect | 5.11 | 1.06
CC(C)[C@H](CC(=O)N1CCN(C)CC1)Nc1ccnc2cc(Cl)ccc12 | 324 | 6045 | 44.1 | 0.2286 | Dose-dependent effect | 5.33 | 7.33
C[C@H](Nc1ccnc2cc(Cl)ccc12)C(=O)N1CCN(c2ccccc2)CC1 | > 500 | – | > 500 | 0.2082 | Dose-dependent effect | 5.94 | –
CC[C@H](C)[C@H](Nc1ccnc2cc(Cl)ccc12)C(=O)N1CCN(C)CC1 | 365 | 2188 | 83.8 | 0.2295 | Dose-dependent effect | 5.72 | 4.34
CN1CCN(C(=O)C[C@H](Cc2ccccc2)Nc2ccnc3cc(Cl)ccc23)CC1 | 55.3 | 5846 | 19.2 | 0.1739 | Dose-dependent effect | 5.8 | 2.87
